Active and inactive are the calls of the source. No cut-off for these calls is given here.
Columns and labels:
Assay type in all cases: cell-based
[1] = target: T1, Oxysterols receptor LXR-alpha (Homo sapiens) (UniProt Q13133); assay: Agonist activity at human full length LXRalpha expressed in […] cells co-expressing human pSG5/RXRalpha at 10 uM after 18 hrs by luciferase reporter gene assay relative to GW3965
T1 sequence (whole entry): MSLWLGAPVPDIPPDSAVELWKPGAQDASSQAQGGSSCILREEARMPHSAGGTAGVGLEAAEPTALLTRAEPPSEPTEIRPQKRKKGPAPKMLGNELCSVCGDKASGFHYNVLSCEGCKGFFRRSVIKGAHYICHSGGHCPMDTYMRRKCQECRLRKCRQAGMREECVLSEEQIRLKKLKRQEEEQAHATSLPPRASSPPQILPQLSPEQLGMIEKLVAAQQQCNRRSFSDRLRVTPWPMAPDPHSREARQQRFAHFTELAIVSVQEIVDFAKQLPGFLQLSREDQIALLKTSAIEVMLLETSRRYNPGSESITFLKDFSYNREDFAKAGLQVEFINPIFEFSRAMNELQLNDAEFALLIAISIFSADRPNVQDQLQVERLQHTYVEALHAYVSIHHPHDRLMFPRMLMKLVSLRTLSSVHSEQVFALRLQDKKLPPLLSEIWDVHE
Method in brief: (§1)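 BHK21 cells co-transfected with an RXR plasmid, a full-length human LXRα or LXRβ expression vector and the pGL3/LRELuc reporter. Steroids were added alone at 10 µM and luciferase activity was read. Activity is expressed as % induction relative to GW3965 1 µM (100%). Means ± S.E. of 3 independent experiments; one-way ANOVA with Dunnett's test versus the no-steroid control.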

[2] = target: T1, Oxysterols receptor LXR-alpha (Homo sapiens); assay: Antagonist activity at human full length LXRalpha expressed in […] cells co-expressing human pSG5/RXRalpha assessed as inhibition of GW3965-induced receptor activation at 10 uM after 18 hrs by luciferase reporter gene assay
Method in brief: (§2)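 Antagonist mode in BHK21 cells co-transfected with an RXR plasmid, a full-length human LXRα or LXRβ vector and the pGL3/LRELuc luciferase reporter. Steroids at 10 µM were co-administered with the synthetic agonist GW3965. Luciferase output is given as % of the GW3965 1 µM response. Means ± S.E., n=3 independent experiments; Dunnett's test after one-way ANOVA.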

[3] = target: T2, Oxysterols receptor LXR-beta (Homo sapiens) (UniProt P55055); assay: Agonist activity at human full length LXRbeta expressed in […] cells co-expressing human pSG5/RXRalpha at 10 uM after 18 hrs by luciferase reporter gene assay relative to GW3965; method in brief: as §1
T2 sequence (whole entry): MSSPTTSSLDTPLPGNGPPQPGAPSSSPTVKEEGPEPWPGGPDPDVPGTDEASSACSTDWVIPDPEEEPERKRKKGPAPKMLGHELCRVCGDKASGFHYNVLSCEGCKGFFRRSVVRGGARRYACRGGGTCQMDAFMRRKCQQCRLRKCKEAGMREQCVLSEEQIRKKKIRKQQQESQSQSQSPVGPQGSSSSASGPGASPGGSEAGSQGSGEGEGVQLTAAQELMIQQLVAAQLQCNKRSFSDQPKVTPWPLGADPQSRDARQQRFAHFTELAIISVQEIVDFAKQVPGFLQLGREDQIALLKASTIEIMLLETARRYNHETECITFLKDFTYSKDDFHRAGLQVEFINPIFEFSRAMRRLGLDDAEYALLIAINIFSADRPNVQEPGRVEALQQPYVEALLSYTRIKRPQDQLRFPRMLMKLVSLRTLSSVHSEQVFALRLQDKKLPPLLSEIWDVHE

[4] = target: T2, Oxysterols receptor LXR-beta (Homo sapiens); assay: Antagonist activity at human full length LXRbeta expressed in […] cells co-expressing human pSG5/RXRalpha assessed as inhibition of GW3965-induced receptor activation at 10 uM after 18 hrs by luciferase reporter gene assay; method in brief: as §2

Compound	Activity [1]	inhibition [2]	Activity [3]	inhibition [4]
C[C@H](CCC(=O)N(C)C)[C@H]1CC[C@H]2[C@@H]3CC[C@H]4C[C@H](O)[C@@H]5C[C@]4(CO5)[C@H]3CC[C@]12C	inactive	Active	inactive	Active
C[C@H](CCC(=O)N(C)C)[C@H]1CC[C@H]2[C@@H]3C[C@@H]4OC[C@@]5(CC[C@@H](O)C=C45)[C@H]3CC[C@]12C	Active	–	–	inactive
C[C@H](CCC(=O)N(C)C)[C@H]1CC[C@H]2[C@@H]3CC[C@@H]4C[C@H](O)CC[C@]4(C)[C@H]3CC[C@]12C	Active	–	inactive	–
C[C@H](CCC(=O)N(C)C)[C@H]1CC[C@H]2[C@@H]3C[C@H](O)[C@@H]4C[C@H](O)CC[C@]4(C)[C@H]3CC[C@]12C	–	Active	Active	Active
C[C@H](CCC(=O)N(C)C)[C@H]1CC[C@H]2[C@@H]3CC[C@H]4C[C@@H](O)[C@@H]5C[C@]4(CO5)[C@H]3CC[C@]12C	inactive	Active	inactive	Active
C[C@H](CCC(=O)N(C)C)[C@H]1CC[C@H]2[C@@H]3CC=C4C[C@@H](O)CC[C@]4(C)[C@H]3CC[C@]12C	Active	Active	Active	Active

— ChEMBL document CHEMBL4219067, “Synthesis and activity evaluation of a series of cholanamides as modulators of the liver X receptors” (Bioorg Med Chem, 2018)
